From ChEMBL document CHEMBL1125770, “Synthesis and antitumor properties of activated cyclophosphamide analogues” (J Med Chem, 1991) come the findings set out here.

Data set [1] has as its system L1210. Briefly: In vitro antitumor activity against wild-type L1210/0 cells. The format is functional, Mus musculus. The method in brief:
(§1)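 Clonogenic assay on L1210 and P388 leukemia cells, wild-type (/O) and cyclophosphamide-resistant (/CP) lines, with 1-h drug exposure. LC99 is the concentration that cuts colony formation to 1% of control. It comes from linear regression of log survival vs concentration, at least three determinations.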

For data set [2], the system named is P388. Put plainly: Resistance factor for LC99 of resistant (P388/CP) to that of LC99 for wild type (P388/0). The format is functional, Mus musculus. The method in brief: (§2)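 Resistance factor is LC99 in the cyclophosphamide-resistant line divided by LC99 in the matching wild-type line. Each LC99 comes from a clonogenic assay with 1-h drug exposure, by linear regression of log survival vs concentration, at least three determinations.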

In data set [3] the test system is L1210. Put plainly: In vivo antitumor activity against intraperitoneal murine wild type L1210 Leukemia cells at 340 umol/kg. The format is functional, Mus musculus. The method in brief:
(§3)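 NCI L1210 protocol. Tumor propagated in DBA/2 mice; tests done in B6D2F1 mice, six per group, given 10⁶ L1210 cells ip. One ip dose of drug suspended in 2% (carboxymethyl)cellulose (or vehicle alone) given 24 h later. Survival followed daily for 30 days. %T/C = 100 × treated/control survival time.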

In data set [4] the test system is P388. Briefly: In vitro antitumor activity against cyclophosphamide-resistant P388/CP cells. Format: functional, Mus musculus. In short, it runs like this: as §1
Data set [5] relates to L1210. Briefly: Resistance factor for LC99 of resistant (L1210/CP) to that of LC99 for wild type (L1210/0). The format is functional, Mus musculus. The method in brief:
as §2

Data set [6] is described as follows: Half-life in 4:6 acetone/ 1.0 M HEPES buffer, pH 7.4, 37 degree celsius. Format: ADME. In short, it runs like this: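 Generation of 4 from the 4-hydroxy compounds followed by ³¹P NMR in 4:6 acetone/1.0 M HEPES, pH 7.4, 37 °C; half-time of phosphoramide mustard release recorded.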
For data set [7], the system named is P388. Put plainly: In vitro antitumor activity against wild-type P388/0 cells. Format: functional, Mus musculus. In short, it runs like this: as §1
For data set [8], the system named is L1210. Briefly: In vitro antitumor activity against cyclophosphamide-resistant L1210/CP cells. The format is functional, Mus musculus. In short, it runs like this:
as §1

For data set [9], the system named is L1210. Briefly: In vivo antitumor activity against intraperitoneal murine wild type L1210 Leukemia cells at 510 umol/kg. Format: functional, Mus musculus. In short, it runs like this:
as §3

Data set [10] relates to L1210. Briefly: In vivo antitumor activity against intraperitoneal murine wild type L1210 Leukemia cells at 170 umol/kg. Format: functional, Mus musculus. The method in brief: as §3
The test system of data set [11] is L1210. Put plainly: In vivo antitumor activity against intraperitoneal murine cyclophosphamide resistant L1210 Leukemia cells at 170 umol/kg. Format: functional, Mus musculus. The method in brief: as §3
Data set [12] deals with L1210. Put plainly: In vivo antitumor activity against intraperitoneal murine cyclophosphamide resistant L1210 Leukemia cells at 340 umol/kg. Format: functional, Mus musculus. In short, it runs like this:
as §3

The subject of data set [13] is L1210. Briefly: In vivo antitumor activity against intraperitoneal murine cyclophosphamide resistant L1210 Leukemia cells at 510 umol/kg. Format: functional, Mus musculus. In short, it runs like this: as §3
Data set [14] has as its system L1210. Briefly: In vivo antitumor activity against intraperitoneal murine cyclophosphamide resistant L1210 Leukemia cells at 680 umol/kg. The format is functional, Mus musculus. In short, it runs like this: as §3
The test system of data set [15] is L1210. Briefly: In vivo antitumor activity against intraperitoneal murine wild type L1210 Leukemia cells at 680 umol/kg. The format is functional, Mus musculus. The method in brief:
as §3

Some results are limits rather than exact numbers.

In the case of `C[C@@H]1C[C@@H](OO)N[P@](=O)(N(CCCl)CCCl)O1`, the LC99 amounted to 39 µM with L1210 [1], 69 µM with P388 [4], 26 µM with P388 [7] and 180 µM in the data set on L1210 [8]. Also, the RF is given as 2.7 with P388 [2] and 4.6 in the data set on L1210 [5]. In the data set on L1210 [3], this compound came in with a T/C of 138%. This compound registered a half-life in [6] greater than 8.33 h.
For `O=[P@]1(N(CCCl)CCCl)N[C@H](OO)C[C@@H](c2ccc(F)cc2)O1`, the LC99 in the data set with L1210 [1] amounted to 7 µM; in the data set with P388 [4] it was 5 µM; in the data set on P388 [7], 6 µM; with L1210 [8], 8 µM. The RF in the data set on P388 [2] and with L1210 [5] was 1.2 throughout. The T/C with L1210 [3] is given as 163%; in the data set on L1210 [9], 188%. Besides, the half-life in data set [6] came to 3.42 h.
As to `O=[P@]1(N(CCCl)CCCl)N[C@H](OO)C[C@@H](c2ccccc2)O1`, the LC99 in the data set with L1210 [1] was found to be 9 µM; with P388 [4], 15 µM; with P388 [7] it was 6 µM; in the data set with L1210 [8] it was 29 µM. For the same compound, the RF with P388 [2] is recorded as 2.5; with L1210 [5], 3.2. In addition, the T/C in the data set on L1210 [3] turned out to be 144%; in the data set with L1210 [10], 117%. In [6], this compound gave a half-life of 2.17 h.
Take `O=[P@]1(N(CCCl)CCCl)N[C@H](OO)C[C@@H](c2cccnc2)O1`: the LC99 with L1210 [1] was found to be 36 µM; in the data set on P388 [4], 34 µM; in the data set with P388 [7] it was 33 µM; in the data set on L1210 [8] it was 56 µM. Also, the RF in the data set with P388 [2] came to 1; in the data set with L1210 [5], 1.6. In addition, the half-life in [6] turned out to be 1.75 h.
Regarding `O=[P@]1(N(CCCl)CCCl)N[C@H](OO)C[C@@H](CCc2ccccc2)O1`, the LC99 came out at 13 µM in the data set with L1210 [1], 5 µM with P388 [4], 10 µM with P388 [7] and 9 µM in the data set with L1210 [8]. Further, the values for the RF in the data set on P388 [2] and in the data set with L1210 [5] were 0.5 and 0.7, respectively. Further, the T/C in the data set with L1210 [3] turned out to be 106%. Further, the half-life in data set [6] is greater than 8.33 h.
On to `O=P1(N(CCCl)CCCl)NCCCO1` (stereo not given) [CYCLOPHOSPHAMIDE ANHYDROUS], for which the T/C with L1210 [11] was 105%; in the data set with L1210 [12], 95%; in the data set with L1210 [13], 110%; with L1210 [10], 150%; in the data set on L1210 [9], 208%.
On to `CC(C)[C@@H]1C[C@@H](OO)N[P@](=O)(N(CCCl)CCCl)O1`, for which the results for the LC99 in the data set with L1210 [1], with P388 [7] and with L1210 [8] were 110 µM, 61 µM and 86 µM, respectively. The RF in the data set with P388 [2] is recorded as 0.7; in the data set on L1210 [5], 1. In addition, the half-life in [6] is greater than 8.33 h.
Take `O=[P@]1(N(CCCl)CCCl)N[C@H](OO)C[C@@H](c2ccncc2)O1`: the LC99 in the data set on L1210 [1] was determined as 53 µM; in the data set on P388 [4], 23 µM; with P388 [7] it was 44 µM; in the data set with L1210 [8], 57 µM. For the same compound, the RF was found to be 0.5 with P388 [2] and 1.1 in the data set with L1210 [5]. For the same compound, the T/C is recorded as 119% with L1210 [11]; 150% with L1210 [3]; 131% with L1210 [12]; 138% with L1210 [13]; 130% in the data set on L1210 [10]; 160% in the data set with L1210 [9]. For the same compound, the T/C with L1210 [14] is on record as 150%; with L1210 [15], 190%. This compound also came in with a half-life in [6] of 1.83 h.
Regarding `Cc1ccc([C@@H]2C[C@@H](OO)N[P@](=O)(N(CCCl)CCCl)O2)cc1`, the LC99 in the data set on L1210 [1] turned out to be 5 µM; in the data set with P388 [4], 3 µM; in the data set with P388 [7], 3 µM; with L1210 [8], 6 µM. In addition, the RF with P388 [2] amounted to 1; with L1210 [5] it was 1.2. Moreover, the T/C in the data set on L1210 [3] is given as 150%; with L1210 [9] it was 175%; in the data set on L1210 [15], 175%. Moreover, the half-life in [6] is 4 h.
Consider `O=[P@@]1(N(CCCl)CCCl)N[C@H](OO)C[C@@H](c2ccccc2)O1`, for which the LC99 was 20 µM with L1210 [1], 21 µM in the data set with P388 [4], 16 µM in the data set on P388 [7] and 26 µM in the data set on L1210 [8]. In addition, the RF in the data set with P388 [2] and with L1210 [5] was 1.3 each time. This compound displayed a half-life in data set [6] of 1.53 h.
As for `O=[N+]([O-])c1ccc([C@@H]2C[C@@H](OO)N[P@](=O)(N(CCCl)CCCl)O2)cc1`, the LC99 with L1210 [1] is 8 µM; with P388 [4], 3 µM; in the data set with P388 [7], 7 µM; with L1210 [8] it was 8 µM. In addition, the results for the RF with P388 [2] and in the data set on L1210 [5] were 0.4 and 1, respectively. The T/C in the data set with L1210 [3] amounted to 163%; with L1210 [9], 185%; with L1210 [15], 205%. Moreover, the half-life in [6] turned out to be 3.17 h.
As for `O=P1(N(CCCl)CCCl)NC(OO)CCO1` (stereo not given) [PERFOSFAMIDE], the LC99 in the data set with L1210 [1] amounted to 8 µM; in the data set on P388 [4], 60 µM; with P388 [7], 6 µM; in the data set with L1210 [8], 140 µM. Besides, the figures for the RF in the data set on P388 [2] and with L1210 [5] were 10 and 17, respectively. For the same compound, the T/C was determined as 115% with L1210 [11], 171% in the data set with L1210 [3], 110% with L1210 [12] and 140% in the data set on L1210 [10]. The compound further came in with a half-life in [6] of 0.25 h.

As a reminder, the T/C is the result in the treated group divided by that in the control group, in per cent. One may read the half-life as the time in which the quantity being followed falls by half.
